Results on four compounds are retold here after ChEMBL document CHEMBL1156310, “Stepwise synthesis of oligonucleotide-peptide conjugates containing guanidinium and lipophilic groups in their 3'-termini” (Bioorg Med Chem Lett, 2010).

The subject of data set [1] is SH-SY5Y. The data set can be described thus: Antisense activity in human SH-SY5Y cells assessed as inhibition of luciferase gene expression at 60 nM after 22 hrs by luminometry in the presence of lipofectamine 2000. Type of data set: functional. A digest of the protocol:
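SH-SY5Y cells cotransfected via Lipofectamine 2000 with Renilla (target) and firefly (internal control) luciferase plasmids plus phosphorothioate ASO derivatives at 60 nM, targeting Renilla mRNA site 21-38; scrambled sequences as controls. Read-out: Renilla luciferase inhibition normalized to firefly.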

Data set [2] concerns SH-SY5Y. The experiment in a line: Cellular uptake in human SH-SY5Y cells at 300 nM after 22 hrs by dual leucifearse reporter assay. Type of data set: ADME, cell-based. The settings on record: 0.3 µM. In a few lines: (§1)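 Dual-luciferase plasmids (Renilla target, firefly internal control) transfected into SH-SY5Y; after 3 h, medium replaced with fresh medium containing ASO-peptide conjugates (150, 200, 300 nM) without Lipofectamine 2000. Luciferase activities measured 22 h after transfection; knockdown expressed as inhibition of Renilla expression. Phosphorothioate ASO targets Renilla mRNA 21-38 site.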
For orientation: A reporter such as luciferase makes a cellular process visible.

Data set [3] concerns SH-SY5Y. The experiment in a line: Antisense activity in human SH-SY5Y cells assessed as inhibition of luciferase gene expression at 300 nM after 22 hrs by luminometry. It counts as functional. Also on record: scale not given: the % may be the effect or the level left. A digest of the protocol: as §1

As usually defined, the inhibition is the share of the control response that was lost under treatment. On to `Cc1cn([C@H]2C[C@H](OP(O)(=S)OC[C@H]3O[C@@H](n4cc(C)c(=O)[nH]c4=O)C[C@@H]3OP(O)(=S)OC[C@H]3O[C@@H](n4cnc5c(=O)[nH]c(N)nc54)[C@H](O)[C@@H]3OP(O)(=S)OC[C@H]3O[C@@H](n4cc(C)c(=O)[nH]c4=O)C[C@@H]3OP(O)(=S)OC[C@H]3O[C@@H](n4cc(C)c(=O)[nH]c4=O)C[C@@H]3OP(O)(=S)OC[C@H]3O[C@@H](n4cc(C)c(=O)[nH]c4=O)C[C@@H]3OP(O)(=S)OC[C@H]3O[C@@H](n4ccc(N)nc4=O)[C@H](O)[C@@H]3OP(O)(=S)OC[C@H]3O[C@@H](n4ccc(N)nc4=O)[C@H](O)[C@@H]3OP(O)(=S)OC[C@H]3O[C@@H](n4cc(C)c(=O)[nH]c4=O)C[C@@H]3OP(O)(=S)OC[C@H]3O[C@@H](n4cc(C)c(=O)[nH]c4=O)C[C@@H]3OP(O)(=S)OC[C@H]3O[C@@H](n4cc(C)c(=O)[nH]c4=O)C[C@@H]3OP(O)(=S)OC[C@H]3O[C@@H](n4cnc5c(=O)[nH]c(N)nc54)[C@H](O)[C@@H]3OP(O)(=S)OC[C@H]3O[C@@H](n4ccc(N)nc4=O)[C@H](O)[C@@H]3O)[C@@H](COP(O)(=S)O[C@H]3[C@@H](O)[C@H](n4ccc(N)nc4=O)O[C@@H]3COP(O)(=S)O[C@H]3C[C@H](n4cc(C)c(=O)[nH]c4=O)O[C@@H]3COP(O)(=S)O[C@H]3[C@@H](O)[C@H](n4cnc5c(=O)[nH]c(N)nc54)O[C@@H]3COP(O)(=S)O[C@H]3[C@@H](O)[C@H](n4cnc5c(=O)[nH]c(N)nc54)O[C@@H]3COP(O)(=S)O[C@H]3[C@@H](O)[C@H](n4cnc5c(N)ncnc54)O[C@@H]3COP(O)(=S)OCCCC(=O)N[C@H](CCCCN)C(=O)N[C@@H](CCCCN)C(=O)N[C@H](CCCCN)C(=O)N[C@@H](CCCCN)C(=O)N[C@H](CCCCN)C(=O)N[C@@H](CCCCN)C(=O)N[C@H](CCCCN)C(=O)N[C@@H](CCCCN)C(=O)NCCCCCCO)O2)c(=O)[nH]c1=O` (some centres undefined), for which, in the data set with SH-SY5Y [1], the inhibition at 0.06 µM was 65%. Further, in the data set with SH-SY5Y [2], the Drug uptake was 11%.
For the compound `Cc1cn([C@H]2C[C@H](OP(O)(=S)OC[C@H]3O[C@@H](n4cc(C)c(=O)[nH]c4=O)C[C@@H]3OP(O)(=S)OC[C@H]3O[C@@H](n4cnc5c(=O)[nH]c(N)nc54)[C@H](O)[C@@H]3OP(O)(=S)OC[C@H]3O[C@@H](n4cc(C)c(=O)[nH]c4=O)C[C@@H]3OP(O)(=S)OC[C@H]3O[C@@H](n4cc(C)c(=O)[nH]c4=O)C[C@@H]3OP(O)(=S)OC[C@H]3O[C@@H](n4cc(C)c(=O)[nH]c4=O)C[C@@H]3OP(O)(=S)OC[C@H]3O[C@@H](n4ccc(N)nc4=O)[C@H](O)[C@@H]3OP(O)(=S)OC[C@H]3O[C@@H](n4ccc(N)nc4=O)[C@H](O)[C@@H]3OP(O)(=S)OC[C@H]3O[C@@H](n4cc(C)c(=O)[nH]c4=O)C[C@@H]3OP(O)(=S)OC[C@H]3O[C@@H](n4cc(C)c(=O)[nH]c4=O)C[C@@H]3OP(O)(=S)OC[C@H]3O[C@@H](n4cc(C)c(=O)[nH]c4=O)C[C@@H]3OP(O)(=S)OC[C@H]3O[C@@H](n4cnc5c(=O)[nH]c(N)nc54)[C@H](O)[C@@H]3OP(O)(=S)OC[C@H]3O[C@@H](n4ccc(N)nc4=O)[C@H](O)[C@@H]3O)[C@@H](COP(O)(=S)O[C@H]3[C@@H](O)[C@H](n4ccc(N)nc4=O)O[C@@H]3COP(O)(=S)O[C@H]3C[C@H](n4cc(C)c(=O)[nH]c4=O)O[C@@H]3COP(O)(=S)O[C@H]3[C@@H](O)[C@H](n4cnc5c(=O)[nH]c(N)nc54)O[C@@H]3COP(O)(=S)O[C@H]3[C@@H](O)[C@H](n4cnc5c(=O)[nH]c(N)nc54)O[C@@H]3COP(O)(=S)O[C@H]3[C@@H](O)[C@H](n4cnc5c(N)ncnc54)O[C@@H]3COP(O)(=S)OCCCC(=O)N[C@H](CCCCN)C(=O)N[C@@H](CCCCN)C(=O)NCCCCCCO)O2)c(=O)[nH]c1=O` (some centres undefined), the inhibition at 0.06 µM in the data set with SH-SY5Y [1] came out at 61%. The same compound came in with a Drug uptake in the data set with SH-SY5Y [2] of 11%.
For `Cc1cn([C@H]2C[C@H](OP(O)(=S)OC[C@H]3O[C@@H](n4cc(C)c(=O)[nH]c4=O)C[C@@H]3OP(O)(=S)OC[C@H]3O[C@@H](n4cnc5c(=O)[nH]c(N)nc54)[C@H](O)[C@@H]3OP(O)(=S)OC[C@H]3O[C@@H](n4cc(C)c(=O)[nH]c4=O)C[C@@H]3OP(O)(=S)OC[C@H]3O[C@@H](n4cc(C)c(=O)[nH]c4=O)C[C@@H]3OP(O)(=S)OC[C@H]3O[C@@H](n4cc(C)c(=O)[nH]c4=O)C[C@@H]3OP(O)(=S)OC[C@H]3O[C@@H](n4ccc(N)nc4=O)[C@H](O)[C@@H]3OP(O)(=S)OC[C@H]3O[C@@H](n4ccc(N)nc4=O)[C@H](O)[C@@H]3OP(O)(=S)OC[C@H]3O[C@@H](n4cc(C)c(=O)[nH]c4=O)C[C@@H]3OP(O)(=S)OC[C@H]3O[C@@H](n4cc(C)c(=O)[nH]c4=O)C[C@@H]3OP(O)(=S)OC[C@H]3O[C@@H](n4cc(C)c(=O)[nH]c4=O)C[C@@H]3OP(O)(=S)OC[C@H]3O[C@@H](n4cnc5c(=O)[nH]c(N)nc54)[C@H](O)[C@@H]3OP(O)(=S)OC[C@H]3O[C@@H](n4ccc(N)nc4=O)[C@H](O)[C@@H]3O)[C@@H](COP(O)(=S)O[C@H]3[C@@H](O)[C@H](n4ccc(N)nc4=O)O[C@@H]3COP(O)(=S)O[C@H]3C[C@H](n4cc(C)c(=O)[nH]c4=O)O[C@@H]3COP(O)(=S)O[C@H]3[C@@H](O)[C@H](n4cnc5c(=O)[nH]c(N)nc54)O[C@@H]3COP(O)(=S)O[C@H]3[C@@H](O)[C@H](n4cnc5c(=O)[nH]c(N)nc54)O[C@@H]3COP(O)(=S)O[C@H]3[C@@H](O)[C@H](n4cnc5c(N)ncnc54)O[C@@H]3COP(O)(=S)OCCCC(=O)N[C@H](CCCCNC(=N)N)C(=O)N[C@@H](CCCCNC(=N)N)C(=O)N[C@H](CCCCNC(=N)N)C(=O)N[C@@H](CCCCNC(=N)N)C(=O)NCCCCCCO)O2)c(=O)[nH]c1=O` (some centres undefined) the same measures were 57% and 21%.
With `Cc1cn([C@H]2C[C@H](OP(O)(=S)OC[C@H]3O[C@@H](n4cc(C)c(=O)[nH]c4=O)C[C@@H]3OP(O)(=S)OC[C@H]3O[C@@H](n4cnc5c(=O)[nH]c(N)nc54)[C@H](O)[C@@H]3OP(O)(=S)OC[C@H]3O[C@@H](n4cc(C)c(=O)[nH]c4=O)C[C@@H]3OP(O)(=S)OC[C@H]3O[C@@H](n4cc(C)c(=O)[nH]c4=O)C[C@@H]3OP(O)(=S)OC[C@H]3O[C@@H](n4cc(C)c(=O)[nH]c4=O)C[C@@H]3OP(O)(=S)OC[C@H]3O[C@@H](n4ccc(N)nc4=O)[C@H](O)[C@@H]3OP(O)(=S)OC[C@H]3O[C@@H](n4ccc(N)nc4=O)[C@H](O)[C@@H]3OP(O)(=S)OC[C@H]3O[C@@H](n4cc(C)c(=O)[nH]c4=O)C[C@@H]3OP(O)(=S)OC[C@H]3O[C@@H](n4cc(C)c(=O)[nH]c4=O)C[C@@H]3OP(O)(=S)OC[C@H]3O[C@@H](n4cc(C)c(=O)[nH]c4=O)C[C@@H]3OP(O)(=S)OC[C@H]3O[C@@H](n4cnc5c(=O)[nH]c(N)nc54)[C@H](O)[C@@H]3OP(O)(=S)OC[C@H]3O[C@@H](n4ccc(N)nc4=O)[C@H](O)[C@@H]3O)[C@@H](COP(O)(=S)O[C@H]3[C@@H](O)[C@H](n4ccc(N)nc4=O)O[C@@H]3COP(O)(=S)O[C@H]3C[C@H](n4cc(C)c(=O)[nH]c4=O)O[C@@H]3COP(O)(=S)O[C@H]3[C@@H](O)[C@H](n4cnc5c(=O)[nH]c(N)nc54)O[C@@H]3COP(O)(=S)O[C@H]3[C@@H](O)[C@H](n4cnc5c(=O)[nH]c(N)nc54)O[C@@H]3COP(O)(=S)O[C@H]3[C@@H](O)[C@H](n4cnc5c(N)ncnc54)O[C@@H]3COP(O)(=S)OCCCC(=O)N[C@H](CCCCNC(=N)N)C(=O)N[C@@H](CCCCNC(N)N)C(=O)N[C@H](CCCCNC(=N)N)C(=O)N[C@@H](CCCCNC(=N)N)C(=O)N[C@H](CCCCNC(=N)N)C(=O)N[C@@H](CCCCNC(=N)N)C(=O)N[C@H](CCCCNC(=N)N)C(=O)N[C@@H](CCCCNC(=N)N)C(=O)NCCCCCCO)O2)c(=O)[nH]c1=O` (some centres undefined), the inhibition at 0.06 µM with SH-SY5Y [1] stood at 66%. In the data set with SH-SY5Y [2], this compound displayed a Drug uptake of 28%. Besides, the Activity in the data set on SH-SY5Y [3] worked out at 28%.
